Source: ChEMBL document CHEMBL2401652 (J Med Chem, 2013)
Blank lines part the entries; values can stand above or below the molecule they belong to. The source made the active and inactive calls. No cut-off for these calls is given here.

Columns and labels:
[1] = test system: T98G; assay: Induction of apoptosis in human T98G cells assessed as procaspase-7 cleavage at 50 uM after 24 hrs by Western blot analysis; format: functional, cell-based
Procedure, shortened: (§1)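 Cells (1.5 × 10^6) exposed 24 h to compound (25 or 50 μM). 50 μg protein per lane resolved on 10% SDS-PAGE and transferred to nitrocellulose. Membrane blocked in 2% TBS-BSA, then probed with primary antibody overnight at 4 °C and HRP secondary. Detection by ECL, with β-actin as loading control. Untreated control run in parallel.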

[2] = test system: T98G; assay: Cytotoxicity against human T98G cells assessed as growth inhibition after 24 hrs by MTT assay; format: functional, cell-based
Procedure, shortened: (§2)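 Log-phase cells (1 × 10^4 per well) treated 24 h with 0–30 μM at 37 °C, 5% CO2, in triplicate; MTT added for final 3 h; vehicle 0.15% ethanol; IC50 from three separate days, mean ± SE.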

[3] = test system: PANC-1; assay: Induction of apoptosis in human PANC1 cells assessed as procaspase-7 cleavage at 50 uM after 24 hrs by Western blot analysis; format: functional, cell-based
Procedure, shortened: (§3)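 Cells (1.5 × 10^6) treated 24 h at 25 or 50 μM; 50 μg protein per lane on 10% SDS-PAGE, nitrocellulose, 2% TBS-BSA block, primary antibody overnight at 4 °C, HRP secondary, ECL detection; β-actin loading control; untreated controls in parallel.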

[4] = Binding affinity to DNA (unknown origin) at 100 uM after 2 hrs by UV-Vis absorption spectroscopic analysis
Procedure, shortened: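 DNA (100 μg/mL; stock 1.0 mg/mL in 50 mM Tris-HCl pH 7.5, 50 mM NaCl) with ligand fixed at 100 μM; incubated at 37 °C, then diluted six-fold; absorbance scanned 220–350 nm at 25 °C, 1 cm quartz cell; 260 nm band monitored.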

[5] = test system: T98G; assay: Induction of apoptosis in human T98G cells assessed as procaspase-8 cleavage at 50 uM after 24 hrs by Western blot analysis; format: functional, cell-based; procedure, shortened: as §1
[6] = test system: PANC-1; assay: Induction of apoptosis in human PANC1 cells assessed as PARP cleavage at 50 uM after 24 hrs by Western blot analysis; format: functional, cell-based; procedure, shortened: as §3
[7] = test system: PANC-1; assay: Cytotoxicity against human PANC1 cells assessed as growth inhibition after 24 hrs by MTT assay; format: functional, cell-based; procedure, shortened: as §2
[8] = test system: T98G; assay: Induction of apoptosis in human T98G cells assessed as induction of DNA damage at 20 uM after 24 hrs by comet assay relative to untreated control; format: functional
Procedure, shortened: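 T98G cells (1 × 10^5) treated 24 h with 0 or 20 μM. About 20000 cells embedded in 0.5% low-melting agarose and lysed overnight at 4 °C at pH 10. Alkaline electrophoresis (pH 13) for 30 min at 300 mA at 4 °C, then ethidium bromide staining. Tail length (nucleus centre to tail tip) from ≥20 comets, reported as mean ± SD.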

[9] = test system: PANC-1; assay: Induction of apoptosis in human PANC1 cells assessed as procaspase-8 cleavage at 50 uM after 24 hrs by Western blot analysis; format: functional, cell-based; procedure, shortened: as §3
[10] = test system: K562; assay: Cytotoxicity against human K562 cells assessed as growth inhibition after 24 hrs by MTT assay; format: functional, cell-based; procedure, shortened: as §2
[11] = test system: HCT-116; assay: Cytotoxicity against human HCT116 cells assessed as growth inhibition after 24 hrs by MTT assay; format: functional, cell-based; procedure, shortened: as §2
[12] = test system: A549; assay: Cytotoxicity against human A549 cells assessed as growth inhibition after 24 hrs by MTT assay; format: functional, cell-based; procedure, shortened: as §2
[13] = test system: PANC-1; assay: Downregulation of Bcl-xL expression in human PANC1 cells at 50 uM after 24 hrs by Western blot analysis; format: functional, cell-based; procedure, shortened: as §3
[14] = test system: T98G; assay: Induction of apoptosis in human T98G cells assessed as PARP cleavage at 50 uM after 24 hrs by Western blot analysis; format: functional, cell-based; procedure, shortened: as §1
[15] = test system: PANC-1; assay: Induction of apoptosis in human PANC1 cells assessed as procaspase-9 cleavage at 50 uM after 24 hrs by Western blot analysis; format: functional, cell-based; procedure, shortened: as §1
[16] = test system: PANC-1; assay: Downregulation of total Bid expression in human PANC1 cells at 50 uM after 24 hrs by Western blot analysis; format: functional, cell-based; procedure, shortened: as §3
[17] = test system: T98G; assay: Induction of apoptosis in human T98G cells assessed as procaspase-9 cleavage at 50 uM after 24 hrs by Western blot analysis; format: functional, cell-based; procedure, shortened: as §1
[18] = test system: T98G; assay: Downregulation of Bcl-xL expression in human T98G cells at 50 uM after 24 hrs by Western blot analysis; format: functional, cell-based; procedure, shortened: as §3
[19] = test system: T98G; assay: Downregulation of total Bid expression in human T98G cells at 50 uM after 24 hrs by Western blot analysis; format: functional, cell-based; procedure, shortened: as §3
[20] = test system: U-373MG ATCC; assay: Cytotoxicity against human U373MG cells assessed as induction of morphological changes at 30 uM after 3 hrs by phase contrast microscopic analysis; format: functional, cell-based
Procedure, shortened: (§4)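 U373MG glioma cells exposed to 30 μM for 3 or 12 h; shape and density examined by phase contrast microscopy against untreated cells.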

[21] = test system: U-373MG ATCC; assay: Cytotoxicity against human U373MG cells assessed as induction of morphological changes at 30 uM after 12 hrs by phase contrast microscopic analysis; format: functional, cell-based; procedure, shortened: as §4
[22] = test system: U-373MG ATCC; assay: Cytotoxicity against human U373MG cells assessed as induction of morphological changes at 30 uM up to 24 hrs by phase contrast microscopic analysis; format: functional, cell-based
[23] = Cytotoxicity against human HEK293T cells assessed as cell viability at 60 uM after 24 hrs by MTT assay relative to control; format: cell-based, HEK-293T; conditions: read-out: Activity
Procedure, shortened: (§5)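 Vero and HEK-293T normal cells (1 × 10^4 per well) exposed 24 h to 0, 15, 30, 45, 60 μM at 37 °C, 5% CO2, triplicate; MTT added 3 h; viability relative to vehicle control (0.15% ethanol).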

[24] = Cytotoxicity against african green monkey Vero cells assessed as cell viability at 60 uM after 24 hrs by MTT assay relative to control; format: cell-based; conditions: chlorocebus sabaeus, read-out: Activity; procedure, shortened: as §5

Activity [4]: Active
SMILES: CC(C)=CCC[C@]1(C)C=Cc2c(c(C)cc3c4ccccc4n(C)c23)O1
Activity [1]: inactive
growth inhibition (GI) [2]: Active
Activity [3]: inactive
Activity [5]: inactive
Activity [6]: inactive
growth inhibition (GI) [7]: Active
Activity [8]: inactive
Activity [9]: inactive
growth inhibition (GI) [10]: Active
growth inhibition (GI) [11]: Active
growth inhibition (GI) [12]: Active
Activity [13]: inactive
Activity [14]: inactive
Activity [15]: inactive
Activity [16]: inactive
Activity [17]: inactive
Activity [18]: inactive
Activity [19]: inactive

SMILES: CC(=O)Oc1ccc2c(c1)[nH]c1c3c(c(C)cc12)O[C@](C)(CCC=C(C)C)C=C3
Activity [20]: inactive
growth inhibition (GI) [2]: Active
Activity [21]: Active
growth inhibition (GI) [7]: Active
growth inhibition (GI) [10]: Active
growth inhibition (GI) [11]: Active
growth inhibition (GI) [12]: Active
Activity [22]: Active

SMILES: CC(C)=CCCC1(C)C=Cc2c(c(C)cc3c2[nH]c2cc(O)ccc23)O1 (centres undefined) [MAHANINE]
viability at 24 h, 60 µM [23]: > 65%
viability at 24 h, 60 µM [24]: > 85%
